# Compound activity as filed in PubChem.
# LMPTP inh = blocks human LMPTP phosphatase | P24666 | recombinant LMPTP-A, OMFP fluorogenic substrate, fluorescence intensity | inhibition, % at 20 µM | 360,000 compounds, 0.22% hits | AID 651560;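 active means compounds that cut the enzyme signal by at least half of the control window in the single-dose screen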;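 further: plate controls were DMSO wells with enzyme plus substrate for no effect and substrate without enzyme for full effect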
# Target sequence (P24666 whole entry, looked up): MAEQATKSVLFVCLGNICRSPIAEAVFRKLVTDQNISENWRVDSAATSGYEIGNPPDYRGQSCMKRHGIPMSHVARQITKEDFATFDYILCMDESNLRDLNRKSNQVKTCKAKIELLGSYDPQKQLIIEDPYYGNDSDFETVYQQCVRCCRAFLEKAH
#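 Material: LMPTP-A; amount: 0.625 nM enzyme; doses: single 20 µM dose; times: reaction 50 min, room temperature, dark; technique: fluorescence intensity of OMFP turnover product; benchmarks: no-enzyme and uninhibited controls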
# DNMT1 inh = inhibitors of human DNMT1; DNMT1 molecular beacon, Hinp1I cleavage, fluorescence; 360,000 compounds, 0.83% hits; P26358; inhibition (reported as % activation of signal), % at 10 µM; in the data active means inhibition above about 50%
# STEP inh = inhibitors of human striatal-enriched phosphatase STEP | recombinant STEP, OMFP fluorogenic substrate, fluorescence | inhibition, % at 20 µM | AID 588621 | 360,000 compounds, 0.25% hits | P54829;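 active means inhibition at 20 µM, scaled per plate between control wells, above about 37%, limit read from the data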;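 further: 0% = DMSO with enzyme and substrate and 100% = substrate only without enzyme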
# Target sequence (P54829 whole entry, looked up): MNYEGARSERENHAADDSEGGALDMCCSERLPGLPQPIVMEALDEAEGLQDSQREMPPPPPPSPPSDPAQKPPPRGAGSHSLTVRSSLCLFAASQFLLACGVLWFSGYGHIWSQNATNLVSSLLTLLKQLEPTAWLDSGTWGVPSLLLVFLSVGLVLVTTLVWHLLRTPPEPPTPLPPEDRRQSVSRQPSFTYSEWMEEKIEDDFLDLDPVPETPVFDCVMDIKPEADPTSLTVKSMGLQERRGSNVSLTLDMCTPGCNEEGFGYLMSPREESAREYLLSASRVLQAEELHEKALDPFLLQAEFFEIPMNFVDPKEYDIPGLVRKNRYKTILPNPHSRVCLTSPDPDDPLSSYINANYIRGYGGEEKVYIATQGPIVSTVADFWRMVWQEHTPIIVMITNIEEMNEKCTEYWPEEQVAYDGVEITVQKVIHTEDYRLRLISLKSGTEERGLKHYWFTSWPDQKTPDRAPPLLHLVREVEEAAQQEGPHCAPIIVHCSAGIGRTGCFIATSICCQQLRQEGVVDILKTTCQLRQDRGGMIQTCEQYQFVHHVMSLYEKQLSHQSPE
#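 medium = Bis-Tris buffer pH 6.0, 2.5 mM DTT, 0.005% Tween 20 | test system = STEP (striatal-enriched tyrosine phosphatase) enzyme, cell-free | measure = normalized % inhibition | compound dosing = 20 µM, 1% DMSO | also added = 25 µM OMFP | schedule = reaction 20 min, ambient temperature | measured by = fluorescence read at 480 nm ex / 540 nm em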
# Scp-1 inhibitor = Scp-1 (human) phosphatase inhibition | 340,000 compounds, 0.88% hits | Recombinant Scp1, phosphopeptide, malachite green phosphate absorbance | inhibition, % at 20 µM | AID 493091;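 active means inhibition above about 50% at 20 µM, limit read from the data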;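 further: plate controls were DMSO wells with enzyme for no effect and wells lacking enzyme for full effect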
#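 Test system: SCP-1 phosphatase catalytic domain, residues 76-261; measured by: colorimetric phosphate reagent with accelerator and stabiliser, absorbance at 630 nm; timing: enzyme reaction 45 min at room temperature, colour 5 min, stabilisation 30 min; also added: Phosphorylated 17-residue peptide substrate; compound dosing: one concentration, 20 µM, with 1.0% DMSO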
# SUMO1 PPI mod = SUMO1-SIM interaction modulation. inhibition, % at 20 µM. SUMO1 binding to a labelled peptide, TR-FRET, 1 h. 360,000 compounds, 0.33% hits. AID 602429. P63165; in the data active means inhibition above about 37%
# F508del corr = CFTR F508del correction in bronchial cells; 350,000 compounds, 0.36% hits; CFBE cells, YFP halide quenching; stimulated with forskolin plus potentiator P3; % fluorescence drop versus neutral controls; activity (quench increase), % at 7.58 µM;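 active means mean added fluorescence quench of at least 8% versus neutral control, with both replicates also reaching 8%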;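 further: cells transiently co-express mutant CFTR-F508del with the halide-sensitive YFP; corrector assay measuring rescue of mutant channel to the surface after 24 h compound exposure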
# Scp-1 conf = confirmation of human Scp-1 phosphatase inhibitors; recombinant SCP-1 catalytic domain, phosphate release, malachite green absorbance; shares compounds with Scp-1 inhibitor; inhibition, % at 20 µM; AID 540281; 2,500 compounds, 61% hits;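 further: plate controls were DMSO with enzyme for no effect and buffer wells lacking enzyme for full effect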
# Scp-1 MG ctr = interferes with malachite green readout, flagging false Scp-1 hits; AID 540313; Colorimetric interference counterscreen, malachite green absorbance 630 nm; 2,500 tested, under 10 active; shares compounds with Scp-1 inhibitor; apparent inhibition (interference), % at 20 µM;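 further: compounds added after enzyme reaction finished so only phosphate colour detection is probed; plate controls were DMSO wells with completed Scp-1 reaction for no effect and substrate wells lacking enzyme for full effect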
# Scp1 DSF = Scp-1 (human) binding by thermal shift. 1,500 compounds, 25% hits. thermal shift relative to vanadate control, % at 40 µM. Recombinant SCP1, Sypro Orange thermal shift Tm. shares compounds with Scp-1 inhibitor;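 active means substances whose mean melting-temperature shift, as a percentage of the reference inhibitor's shift, reaches about 5.3%, limit read from the data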;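 further: 0% = Tm of DMSO wells and 100% = Tm with sodium orthovanadate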
# * hit, by the source's call; x = no result given. In the library only some 1.6% were active in any assay of this set; here they are far more common.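 How the source made its calls, unless noted: active means inhibition of at least 30% at 20 µM; inactive means the rest.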
SMILES,LMPTP inh,DNMT1 inh,STEP inh,Scp-1 inhibitor,SUMO1 PPI mod,F508del corr,Scp-1 conf,Scp-1 MG ctr,Scp1 DSF
O=C(C[C@H]1CC[C@@H]2[C@H](COC[C@H](O)CN2Cc2ccc(C(F)(F)F)cc2)O1)NCCc1ccccc1,x,x,x,x,x,1,x,x,x
O=C(O)COc1ccc(Br)cc1/C=N/O,3,19,11,60*,0,x,52*,-3,-14
COc1ccc(Br)cc1C(=O)N/N=C/c1ccc([N+](=O)[O-])cc1,43,15,21,99*,-1,2,33*,-7,2
Cn1nnnc1Sc1ncnc2scc(-c3cccs3)c12,x,x,x,58*,x,x,-3,-22,x
CC1C[N+](=C2C=C(N3CCOCC3)CC(C)(C)C2)CC(C)O1 (stereo not drawn),-1,12,-1,103*,-4,-1,91*,-4,-16
O=C(Nc1ccc2c(c1)C(=O)NC2=O)c1cccc(C(F)(F)F)c1,-2,26,5,88*,9,0,53*,-11,5
Cc1nc(Cl)sc1C(=O)Nc1ccc(F)cc1,-1,-2,-1,-10,1,x,x,x,x
COc1c(C(=O)Nc2ccc(Br)cn2)ccc2ccccc12,1,0,1,-10,-6,3,x,x,x
Cc1c(C(=O)O)sc2nc(/C=C/c3cccc(F)c3)[nH]c(=O)c12,0,4,7,81*,-8,-1,21,-5,x
COc1cccc(S(=O)(=O)N2CCC3(CC2)CN[C@@H](CO)c2c3c3ccc(OC)cc3n2C)c1,x,x,x,x,x,0,x,x,x
CC(=O)OCCCn1c(C)[n+](C)c2cc(Cl)c(Cl)cc21,-1,9,-4,73*,-3,-2,-7,-11,x
C[C@@H]1CN([C@@H](C)CO)C(=O)Cc2cc(NS(=O)(=O)c3cccs3)ccc2O[C@H]1CN(C)C(=O)Nc1ccccc1,x,x,x,x,x,2,x,x,x
C[C@@H]1CN([C@@H](C)CO)C(=O)c2cc(N(C)C)ccc2O[C@H]1CN(C)CC1CCCCC1,x,x,x,x,x,3,x,x,x
O=C(CN1C(=O)NC2(CCCCC2)C1=O)Nc1nc2c(F)cc(F)cc2s1,1,-10,-3,0,6,4,-8,-11,x
C=CCn1c(SCc2nc3ccccc3c(=O)[nH]2)nc2sc3c(c2c1=O)CCCC3,x,x,x,-11,x,x,x,x,x
C[n+]1cccc(/C=N/NC(=O)CC23CC4CC(CC(C4)C2)C3)c1,-2,4,-5,83*,-12,1,-22,-21,x
C[C@H]1CN([C@@H](C)CO)C(=O)c2cc(C#Cc3ccccc3F)cnc2O[C@H]1CN(C)C(=O)Cc1cccnc1,x,x,x,x,x,0,x,x,x
CCOc1cc(C(=O)N(C)Cc2cc3cc(OC)ccc3[nH]c2=O)cc(OCC)c1OCC,-1,0,-1,15,-3,x,x,x,x
Cc1ccc(CNC(=O)Cn2ccc(NC(=O)OCc3ccccc3)nc2=O)o1,-3,-2,-2,-8,6,1,-5,-11,x
CCC(=O)N1CC2(C1)[C@@H](c1ccc(-c3ccccc3C)cc1)[C@@H](CO)N2C(=O)CC,x,x,x,x,x,1,x,x,x
CC(=O)Nc1ccc(OC(F)(F)C(F)F)c(NC(C)=O)c1,-2,-1,-1,-5,0,x,x,x,x
O=C(Cc1ccccc1)N1C[C@H]2[C@@H](c3ccccc31)[C@H](CO)N2C(=O)c1cccc(F)c1,x,x,x,x,x,1,x,x,x
O=C(O)c1ccccc1C(=O)Nc1cccc([N+](=O)[O-])c1,-1,2,1,-4,-19,-2,x,x,x
CCOC(=O)Cc1csc(NC(=O)Cc2ccc(Br)cc2)n1,0,-2,-1,54*,-2,2,-23,-19,x
NN1C(=O)/C(=C2/Sc3ccccc3N2CCCS(=O)(=O)O)SC1=S,0,30,29,84*,-7,1,73*,2,-11
SMILES,LMPTP inh,DNMT1 inh,STEP inh,Scp-1 inhibitor,SUMO1 PPI mod,F508del corr,Scp-1 conf,Scp-1 MG ctr,Scp1 DSF
COc1ccc(Cc2nnc(NC(=O)c3ccc(C)cc3)s2)cc1OC,0,2,-3,-3,-3,1,x,x,x
COC(=O)c1ccc(/C=N/NC(=O)c2cccc(F)c2)cc1,-1,0,8,87*,-15,0,48*,-18,-11
COC(=O)c1ccccc1NC(=O)CSc1nc(N)cc(=O)[nH]1,2,47,3,57*,6,-1,34*,-17,0
Cc1coc2c(C)c3oc(=O)c(CCC(=O)N[C@@H](C)C(=O)N[C@@H](Cc4ccccc4)C(=O)O)c(C)c3cc12,23,19,44*,104*,-2,3,64*,-18,-33
O=C(O)COc1ccc2c(c1)O/C(=C\c1ccco1)C2=O,2,69*,77*,75*,7,-1,70*,6,7.5*
CC(C)c1ccc2oc(-c3ccc(NC(=O)c4ncn[nH]4)cc3)nc2c1,3,37,13,91*,47*,x,53*,-7,-14
O=C(O)CSc1nc2sc3c(c2c(=O)n1Cc1ccccc1)CCCCC3,1,3,2,-16,8,1,x,x,x
COc1ccc(S(=O)(=O)N(C)C[C@H]2Oc3c(NS(=O)(=O)c4ccc(C)cc4)cccc3C(=O)N([C@H](C)CO)C[C@@H]2C)cc1,x,x,x,x,x,-2,x,x,x
O=C(CSc1nnc(CNC(=O)c2c(F)cccc2F)o1)NCc1ccco1,2,10,2,68*,6,x,33*,3,-22
CC1=CCC(C(=O)O)C(C(=O)Nc2ccc(-c3nc4ccc(C)cc4s3)cc2)C1 (stereo not drawn),1,25,2,50*,9,0,65*,-5,4
